Assay results taken from ChEMBL document CHEMBL1149410, “Discovery of a potent phenolic N1-benzylidene-pyridinecarboxamidrazone selective against Gram-positive bacteria” (Bioorg Med Chem Lett, 2006).
In brackets after ≈: the same amount, converted by molar mass. Activity calls are given as the source filed them. No cut-off for these calls is given here.

How the values were obtained:
[1] = system: Mycolicibacterium fortuitum; assay: Antibacterial activity against Mycobacterium fortuitum; assay type: functional, organism-based
Summary of the method: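 The Mycobacterium fortuitum reference strain NCTC 10394 was screened for a zone of inhibition on Columbia agar supplemented with horse blood. Compounds were also screened at a single concentration in Middlebrook 7H9 broth with glycerol and ADC enrichment. The MIC was determined in broth when a zone or single-concentration activity was seen.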

[2] = system: Staphylococcus aureus; assay: Antibacterial activity against 10 clinical isolate methicillin-resistant strains of Staphylococcus aureus; assay type: functional
Summary of the method: (§1)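 Agar dilution MIC on Mueller–Hinton agar. Bacteria were spotted with a multipoint inoculator and plates incubated at 37 °C for 18 h. MIC was taken as the lowest concentration inhibiting growth. The panels covered clinical MRSA isolates, methicillin-sensitive S. aureus, enterococci, Gram-negative bacteria and vancomycin-resistant enterococci.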

[3] = system: PBMC; assay: Toxicity towards human mononuclear leucocytes at 1 mM; assay type: cell-based; details: 1000 µM
Summary of the method: (§2)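 Human mononuclear leucocytes were exposed to compound for 1 h, then held in compound-free medium for 18 h. Cell death was scored by trypan blue exclusion and reported as % leucocyte death. The test concentration was 1 mM, or 0.5 mM where solubility limited it.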

[4] = system: Staphylococcus haemolyticus; assay: Antibacterial activity against clinical isolate of Staphylococcus haemolyticus; assay type: functional
Summary of the method: (§3)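 Agar dilution MIC on Mueller–Hinton agar, with a multipoint inoculator spotting the organisms. The MIC was the lowest concentration that inhibited growth after 18 h at 37 °C.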

[5] = system: Escherichia coli; assay: Antibacterial activity against Escherichia coli W3110 R-; assay type: functional; summary of the method: as §1
[6] = system: Escherichia coli; assay: Antibacterial activity against Escherichia coli W3110 R+; assay type: functional; summary of the method: as §1
[7] = system: Klebsiella pneumoniae; assay: Antibacterial activity against Klebsiella pneumoniae 327; assay type: functional; summary of the method: as §1
[8] = system: Staphylococcus aureus; assay: Antibacterial activity against methicillin-sensitive Staphylococcus aureus NCTC 6571; assay type: functional; summary of the method: as §1
[9] = system: Staphylococcus aureus; assay: Antibacterial activity against methicillin-sensitive Staphylococcus aureus NCTC 10788; assay type: functional; summary of the method: as §1
[10] = system: Staphylococcus aureus; assay: Antibacterial activity against methicillin-sensitive Staphylococcus aureus Cowan 1; assay type: functional; summary of the method: as §1
[11] = system: Enterococcus faecium; assay: Antibacterial activity against Enterococcus faecium ACTCC 10541; assay type: functional; summary of the method: as §3
[12] = system: Enterococcus faecium; assay: Antibacterial activity against Enterococcus faecium NCTC 7171; assay type: functional; summary of the method: as §3
[13] = system: Enterococcus faecalis; assay: Antibacterial activity against Enterococcus faecalis NCTC 5957; assay type: functional; summary of the method: as §3
[14] = system: Enterococcus faecalis; assay: Antibacterial activity against Enterococcus faecalis isolate 1; assay type: functional; summary of the method: as §3
[15] = system: Serratia marcescens; assay: Antibacterial activity against Serratia marcescens 4444; assay type: functional; summary of the method: as §1
[16] = system: Pseudomonas aeruginosa; assay: Antibacterial activity against Pseudomonas aeruginosa NCTC 6749; assay type: functional; summary of the method: as §1
[17] = system: Stenotrophomonas maltophilia; assay: Antibacterial activity against Stenotrophomonas maltophilia NCTC 10257; assay type: functional; summary of the method: as §1
[18] = system: Enterobacter cloacae; assay: Antibacterial activity against Enterobacter cloacae NCTC 11582; assay type: functional; summary of the method: as §1
[19] = system: Bordetella bronchiseptica; assay: Antibacterial activity against Bordetella bronchiseptica NCTC 8344; assay type: functional; summary of the method: as §1
[20] = system: Enterococcus; assay: Antibacterial activity against vancomycin-resistant Enterococcus 3001562; assay type: functional; summary of the method: as §1
[21] = system: Enterococcus; assay: Antibacterial activity against vancomycin-resistant Enterococcus 3002043; assay type: functional; summary of the method: as §1
[22] = system: Enterococcus; assay: Antibacterial activity against vancomycin-resistant Enterococcus 3002066; assay type: functional; summary of the method: as §1
[23] = system: Enterococcus; assay: Antibacterial activity against vancomycin-resistant Enterococcus 3005323; assay type: functional; summary of the method: as §1
[24] = system: Enterococcus; assay: Antibacterial activity against vancomycin-resistant Enterococcus 3005426; assay type: functional; summary of the method: as §1
[25] = system: Enterococcus; assay: Antibacterial activity against vancomycin-resistant Enterococcus 3005353; assay type: functional; summary of the method: as §1
[26] = system: Enterococcus; assay: Antibacterial activity against vancomycin-resistant Enterococcus 3102095; assay type: functional; summary of the method: as §1
[27] = system: Enterococcus faecalis; assay: Antibacterial activity against Enterococcus faecalis isolate 2; assay type: functional; summary of the method: as §1
[28] = system: Enterococcus faecalis; assay: Antibacterial activity against Enterococcus faecalis isolate 3; assay type: functional; summary of the method: as §1
[29] = system: Enterococcus faecalis; assay: Antibacterial activity against Enterococcus faecalis isolate 4; assay type: functional; summary of the method: as §3
[30] = system: Enterococcus faecalis; assay: Antibacterial activity against Enterococcus faecalis isolate 5; assay type: functional; summary of the method: as §3
[31] = system: Mycobacterium tuberculosis; assay: Antibacterial activity against Mycobacterium tuberculosis H37Rv at 6.25 ug/ml; assay type: functional
Summary of the method: (§4)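 Inhibition of M. tuberculosis H37Rv (ATCC 27294) growth was tested in BACTEC 12B medium. Percent inhibition was recorded at a fixed concentration, and MIC was also determined.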

[32] = system: PBMC; assay: Toxicity towards human mononuclear leucocytes at 0.5 mM; assay type: cell-based; details: 500 µM; summary of the method: as §2
[33] = system: Mycobacterium tuberculosis; assay: Antibacterial activity against Mycobacterium tuberculosis H37Rv; assay type: functional; summary of the method: as §4

SMILES: CC(C)(C)c1cc(/C=N/N=C(\N)c2ccccn2)c(O)c(C(C)(C)C)c1
- Activity [1]: inactive
- MIC [2]: inactive

SMILES: N/C(=N\N=C\c1cc(O)c(O)cc1O)c1ccncc1
- Activity [1]: inactive
- MIC [2]: 20 µg/mL (≈ 73.5 µM)

SMILES: CC(C)(C)c1cc(/C=N/N=C(\N)c2cnccn2)c(O)c(C(C)(C)C)c1
- Activity [1]: inactive
- MIC [2]: inactive

SMILES: N/C(=N\N=C\c1ccc(O)c(O)c1O)c1ccncc1
- Activity [1]: inactive
- MIC [2]: 30 µg/mL (≈ 110 µM)

SMILES: N/N=C(/N)c1ccncc1
- Activity [3]: 13.8%

SMILES: N/C(=N\N=C\c1cc([N+](=O)[O-])cc(Br)c1O)c1ccncc1
- MIC [2]: inactive

SMILES: CC(=O)Oc1c(/C=N/N=C(\N)c2ccncc2)cc(C(C)(C)C)cc1C(C)(C)C
- Activity [1]: inactive
- MIC [2]: 4 µg/mL (≈ 10.1 µM)

SMILES: CN[C@H](CC(C)C)C(=O)N[C@H]1C(=O)N[C@@H](CC(N)=O)C(=O)N[C@H]2C(=O)N[C@H]3C(=O)N[C@H](C(=O)N[C@H](C(=O)O)c4cc(O)cc(O)c4-c4cc3ccc4O)[C@H](O)c3ccc(c(Cl)c3)Oc3cc2cc(c3O[C@@H]2O[C@H](CO)[C@@H](O)[C@H](O)[C@H]2O[C@H]2C[C@](C)(N)[C@H](O)[C@H](C)O2)Oc2ccc(cc2Cl)[C@H]1O [VANCOMYCIN]
- MIC [4]: 8 µg/mL (≈ 5.52 µM)
- MIC [5]: > 16 µg/mL
- MIC [6]: > 16 µg/mL
- MIC [7]: > 16 µg/mL
- MIC [8]: 0.12 µg/mL (≈ 0.0828 µM)
- MIC [9]: 0.25 µg/mL (≈ 0.173 µM)
- MIC [10]: 0.12 µg/mL (≈ 0.0828 µM)
- MIC [11]: 0.12 µg/mL (≈ 0.0828 µM)
- MIC [12]: 0.12 µg/mL (≈ 0.0828 µM)
- MIC [13]: 0.25 µg/mL (≈ 0.173 µM)
- MIC [14]: 0.12 µg/mL (≈ 0.0828 µM)
- MIC [15]: > 16 µg/mL
- MIC [16]: > 16 µg/mL
- MIC [17]: > 16 µg/mL
- MIC [18]: > 16 µg/mL
- MIC [19]: > 16 µg/mL
- MIC [20]: 4 µg/mL (≈ 2.76 µM)
- MIC [21]: 4 µg/mL (≈ 2.76 µM)
- MIC [22]: 4 µg/mL (≈ 2.76 µM)
- MIC [23]: > 16 µg/mL
- MIC [24]: 4 µg/mL (≈ 2.76 µM)
- MIC [25]: > 16 µg/mL
- MIC [26]: > 16 µg/mL
- MIC [2]: 0.05 µg/mL (≈ 0.0345 µM)
- MIC [27]: 0.25 µg/mL (≈ 0.173 µM)
- MIC [28]: 0.25 µg/mL (≈ 0.173 µM)
- MIC [29]: 16 µg/mL (≈ 11 µM)
- MIC [30]: 2 µg/mL (≈ 1.38 µM)

SMILES: COc1cccc(/C=N/N=C(\N)c2ccncc2)c1O
- Activity [1]: inactive
- MIC [2]: inactive

SMILES: CC(C)(C)c1cc(/C=N/N=C(\N)c2ccncc2)c(O)c(C(C)(C)C)c1
- MIC [4]: 2 µg/mL (≈ 5.67 µM)
- MIC [5]: inactive
- MIC [6]: inactive
- MIC [7]: inactive
- inhibition at 6.25 µg/mL [31]: 100%
- Activity [1]: inactive
- Activity [32]: 100%
- MIC [8]: 2 µg/mL (≈ 5.67 µM)
- MIC [9]: 2 µg/mL (≈ 5.67 µM)
- MIC [10]: 2 µg/mL (≈ 5.67 µM)
- MIC [11]: 2 µg/mL (≈ 5.67 µM)
- MIC [12]: 2 µg/mL (≈ 5.67 µM)
- MIC [13]: 2 µg/mL (≈ 5.67 µM)
- MIC [14]: 2 µg/mL (≈ 5.67 µM)
- MIC [15]: inactive
- MIC [16]: inactive
- MIC [17]: inactive
- MIC [18]: inactive
- MIC [19]: inactive
- MIC [20]: 2 µg/mL (≈ 5.67 µM)
- MIC [21]: 2 µg/mL (≈ 5.67 µM)
- MIC [22]: 2 µg/mL (≈ 5.67 µM)
- MIC [23]: 2 µg/mL (≈ 5.67 µM)
- MIC [24]: 2 µg/mL (≈ 5.67 µM)
- MIC [25]: 2 µg/mL (≈ 5.67 µM)
- MIC [26]: 2 µg/mL (≈ 5.67 µM)
- MIC [33]: 6.25 µg/mL (≈ 17.7 µM)
- MIC [2]: 2 µg/mL (≈ 5.67 µM)
- MIC [27]: 2 µg/mL (≈ 5.67 µM)
- MIC [28]: 4 µg/mL (≈ 11.3 µM)
- MIC [29]: 2 µg/mL (≈ 5.67 µM)
- MIC [30]: 2 µg/mL (≈ 5.67 µM)

SMILES: NNC(=O)c1ccncc1 [ISONIAZID]
- Activity [3]: 12.4%

SMILES: CC(C)(C)c1cc(/C=N/N=C(\N)c2ccncc2)cc(C(C)(C)C)c1O
- MIC [4]: inactive
- MIC [5]: inactive
- MIC [6]: inactive
- MIC [7]: inactive
- inhibition at 6.25 µg/mL [31]: 75%
- Activity [1]: inactive
- MIC [8]: > 256 µg/mL
- MIC [9]: inactive
- MIC [10]: inactive
- MIC [11]: inactive
- MIC [12]: inactive
- MIC [13]: inactive
- MIC [14]: inactive
- MIC [15]: inactive
- MIC [16]: inactive
- MIC [17]: inactive
- MIC [18]: inactive
- MIC [19]: inactive
- MIC [2]: > 256 µg/mL

SMILES: CC(C)(C)c1cc(/C=N/N=C(\N)c2cccnc2)c(O)c(C(C)(C)C)c1
- Activity [1]: inactive
- MIC [2]: inactive
